Assay results from ChEMBL document CHEMBL1124824, “Synthesis and biological activity of atrial natriuretic factor analogues: effect of modifications to the disulfide bridge” (J Med Chem, 1990).
Starred links: 1 amine or outer side, 2 acyl side, 3 side chain; linkers in the order of their positions; H or OH if unused. Positions of bridges follow the written chain, without caps; N, C: chain ends. Non-standard residues stand in square brackets, D forms with d. Residues, ends and D or L forms follow the SMILES beside them. βAsp = O=C(O)[C@H](CC(=O)[*:2])N[*:1]; Asu = N[C@@H](CCCCCC(=O)O)C(=O)O; Pen = CC(C)(S)[C@H](N)C(=O)O; hCys = N[C@@H](CCS)C(=O)O; X2 = O=C(CCC[*:2])[*:1]; X1 = O=C(CC[*:2])[*:1]; CO = O=C([*:1])[*:2]

Key:
[1] = molecular target: T1, Atrial natriuretic peptide receptor 2 (Bos taurus, UniProt P46197); assay: Binding affinity was determined based on the displacement of [125]r-ANF (99-126) from binding sites on bovine adrenal zona glomerulosa cell membranes (Atrionatriuretic peptide receptor B)
T1 sequence (P46197 whole entry): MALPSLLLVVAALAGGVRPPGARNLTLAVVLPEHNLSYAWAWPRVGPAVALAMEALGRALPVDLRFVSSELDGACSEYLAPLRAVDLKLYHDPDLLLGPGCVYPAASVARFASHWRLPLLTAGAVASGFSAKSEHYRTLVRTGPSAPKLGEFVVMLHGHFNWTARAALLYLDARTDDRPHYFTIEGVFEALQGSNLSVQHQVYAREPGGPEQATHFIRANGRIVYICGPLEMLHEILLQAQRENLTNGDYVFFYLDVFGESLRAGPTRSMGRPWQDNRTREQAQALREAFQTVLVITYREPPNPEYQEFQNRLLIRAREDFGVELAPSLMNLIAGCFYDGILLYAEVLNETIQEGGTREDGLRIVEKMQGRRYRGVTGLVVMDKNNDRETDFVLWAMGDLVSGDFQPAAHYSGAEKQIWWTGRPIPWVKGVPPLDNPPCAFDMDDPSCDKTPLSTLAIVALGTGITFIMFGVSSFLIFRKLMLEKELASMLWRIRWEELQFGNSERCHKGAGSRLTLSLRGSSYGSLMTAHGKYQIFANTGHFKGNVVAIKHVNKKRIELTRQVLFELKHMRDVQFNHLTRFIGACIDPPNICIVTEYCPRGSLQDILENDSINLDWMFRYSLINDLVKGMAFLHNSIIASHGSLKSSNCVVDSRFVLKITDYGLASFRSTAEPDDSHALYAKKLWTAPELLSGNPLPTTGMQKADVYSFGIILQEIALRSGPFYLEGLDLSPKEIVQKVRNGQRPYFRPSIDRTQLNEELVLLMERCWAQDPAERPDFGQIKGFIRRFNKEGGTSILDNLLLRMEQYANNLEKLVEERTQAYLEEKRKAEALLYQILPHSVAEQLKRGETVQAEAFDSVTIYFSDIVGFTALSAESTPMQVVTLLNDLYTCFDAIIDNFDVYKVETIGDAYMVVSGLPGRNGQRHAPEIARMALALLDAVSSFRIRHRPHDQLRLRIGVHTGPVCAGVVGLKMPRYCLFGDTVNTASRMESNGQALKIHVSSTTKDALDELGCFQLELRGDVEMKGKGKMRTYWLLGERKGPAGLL

[2] = molecular target: T2, Atrial natriuretic peptide receptor 3 (Mus musculus, UniProt P70180); assay: Binding affinity was determined based on the displacement of [125]r-ANF (99-126) from binding sites on mouse fibroblasts (NIH 3T3) cells (Atrionatriuretic peptide receptor C).
T2 sequence (P70180 whole entry): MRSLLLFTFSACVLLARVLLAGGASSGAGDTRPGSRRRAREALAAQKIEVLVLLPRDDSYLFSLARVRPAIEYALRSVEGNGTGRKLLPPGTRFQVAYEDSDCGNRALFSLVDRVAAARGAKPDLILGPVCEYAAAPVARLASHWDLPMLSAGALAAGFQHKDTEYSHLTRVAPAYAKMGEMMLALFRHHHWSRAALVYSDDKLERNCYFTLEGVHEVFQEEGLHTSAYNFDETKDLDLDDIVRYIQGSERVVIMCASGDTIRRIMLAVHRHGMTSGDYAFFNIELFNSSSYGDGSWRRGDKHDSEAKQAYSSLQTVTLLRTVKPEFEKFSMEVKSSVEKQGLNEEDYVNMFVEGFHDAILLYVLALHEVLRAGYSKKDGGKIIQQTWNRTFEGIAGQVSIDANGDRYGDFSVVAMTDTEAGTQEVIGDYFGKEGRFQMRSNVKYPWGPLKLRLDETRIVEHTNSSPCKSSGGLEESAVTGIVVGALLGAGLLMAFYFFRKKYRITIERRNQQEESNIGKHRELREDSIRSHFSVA

Oryctolagus cuniculus = species on record: Oryctolagus cuniculus; assay: Compound was tested for the inhibition of the stimulated contractions of the superfused rabbit thoracic aortic rings.; assay type: functional, Aorta
Method in brief: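 Rabbit thoracic aorta rings (4 mm) were held isometrically at 10-g resting tension, superfused and precontracted with phenylephrine. Test peptide was added to the superfusate above the tissue in successively higher doses after each recovery. Doses were based on peptide content. EC50 came from the dose-response curve, mean of three determinations ± SEM.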

Rattus norvegicus [3] = species on record: Rattus norvegicus; assay: Compound was tested for the K+ excretion for treated over control animals; assay type: functional
Method in brief: (§1)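 Male Sprague-Dawley rats (300-325 g) under halothane/lidocaine had femoral artery, femoral vein and bladder cannulated. After at least 1 h of recovery in restraint, they received Ringer's (1.2 mL/h), with 10-min urine collections over a 30-min control period. Infusion of 0.5 μg/kg per min for 30 min and a 30-min Ringer's recovery followed. Na+, K+ and Cl- were measured with an electrolyte analyzer, reported as treated minus control μmol/sample. Volume ratio is treated/control over three consecutive 10-min samples, six animals.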

Rattus norvegicus [4] = species on record: Rattus norvegicus; assay: Compound was tested for the Na+ excretion for treated over control animals; assay type: functional; method in brief: as §1
Rattus norvegicus [5] = species on record: Rattus norvegicus; assay: Compound was tested for antihypertensive activity in 5/6 nephrectomized rats.; assay type: functional
Method in brief: (§2)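 Rats were anesthetized with halothane after skin infiltration with 2% lidocaine, and the femoral artery and vein were cannulated. After recovery, arterial pressure was recorded. A saline control period was followed by i.v. infusion in 30-min steps at 0.1, 0.2, 0.5 and 1.0 μg/kg per min (70 μL/kg per min). Hydralazine (100 μg/kg per min) was given for standardization. ED50 is in nmol/kg per min, from six animals.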

Rattus norvegicus [6] = species on record: Rattus norvegicus; assay: Compound was tested for antihypertensive activity in DOCA nephrectomized rats.; assay type: functional; method in brief: as §2

CC[C@H](C)[C@@H]1NC(=O)[C@H](CCCN=C(N)N)NC(=O)[C@H](CC(=O)O)NC(=O)[C@H]([C@@H](C)CC)NC(=O)[C@H](CCCN=C(N)N)NC(=O)CNC(=O)CNC(=O)[C@H](Cc2ccccc2)NC(=O)CCC=CC[C@@H](C(=O)N[C@@H](CC(N)=O)C(=O)N[C@@H](CO)C(=O)N[C@@H](Cc2ccccc2)C(=O)N[C@@H](CCCN=C(N)N)C(=O)N[C@@H](Cc2ccc(O)cc2)C(=O)O)NC(=O)CNC(=O)[C@H](CC(C)C)NC(=O)CNC(=O)[C@H](CO)NC(=O)[C@H](CCC(N)=O)NC(=O)[C@H](C)NC(=O)CNC1=O
IC50 [1]: 51 nM | IC50 [2]: 0.63 nM | EC50 (Oryctolagus cuniculus): 5.5e-10 M 50ul-1

CC[C@H](C)[C@@H]1NC(=O)[C@H](CCCN=C(N)N)NC(=O)[C@H](CC(=O)O)NC(=O)[C@H]([C@@H](C)CC)NC(=O)[C@H](CCCN=C(N)N)NC(=O)CNC(=O)CNC(=O)[C@H](Cc2ccccc2)NC(=O)CCCSC[C@@H](C(=O)N[C@@H](CC(N)=O)C(=O)N[C@@H](CO)C(=O)N[C@@H](Cc2ccccc2)C(=O)N[C@@H](CCCN=C(N)N)C(=O)N[C@@H](Cc2ccc(O)cc2)C(=O)O)NC(=O)CNC(=O)[C@H](CC(C)C)NC(=O)CNC(=O)[C@H](CO)NC(=O)[C@H](CCC(N)=O)NC(=O)[C@H](C)NC(=O)CNC1=O (FGGRIDRIGAQSGLGCNSFRY-OH; linker N-16 via X2)
IC50 [1]: 6.17 nM | IC50 [2]: 0.56 nM | EC50 (Oryctolagus cuniculus): 2.6e-10 M 50ul-1

CC[C@H](C)[C@@H]1NC(=O)[C@H](CCCN=C(N)N)NC(=O)[C@H](CC(=O)O)NC(=O)[C@H]([C@@H](C)CC)NC(=O)[C@H](CCCN=C(N)N)NC(=O)CNC(=O)CNC(=O)[C@H](Cc2ccccc2)NC(=O)CCCCC[C@@H](C(=O)N[C@@H](CC(N)=O)C(=O)N[C@@H](CO)C(=O)N[C@@H](Cc2ccccc2)C(=O)N[C@@H](CCCN=C(N)N)C(=O)N[C@@H](Cc2ccc(O)cc2)C(=O)O)NC(=O)CNC(=O)[C@H](CC(C)C)NC(=O)CNC(=O)[C@H](CO)NC(=O)[C@H](CCC(N)=O)NC(=O)[C@H](C)NC(=O)CNC1=O (FGGRIDRIGAQSGLG[Asu]NSFRY-OH; lactam N-16)
IC50 [1]: 28.8 nM | IC50 [2]: 0.78 nM | EC50 (Oryctolagus cuniculus): 4.8e-10 M 50ul-1

CC[C@H](C)[C@@H]1NC(=O)[C@H](CCCN=C(N)N)NC(=O)[C@H](CC(=O)O)NC(=O)[C@H]([C@@H](C)CC)NC(=O)[C@H](CCCN=C(N)N)NC(=O)CNC(=O)CNC(=O)[C@H](Cc2ccccc2)NC(=O)CCCSC(C)(C)[C@@H](C(=O)N[C@@H](CC(N)=O)C(=O)N[C@@H](CO)C(=O)N[C@@H](Cc2ccccc2)C(=O)N[C@@H](CCCN=C(N)N)C(=O)N[C@@H](Cc2ccc(O)cc2)C(=O)O)NC(=O)CNC(=O)[C@H](CC(C)C)NC(=O)CNC(=O)[C@H](CO)NC(=O)[C@H](CCC(N)=O)NC(=O)[C@H](C)NC(=O)CNC1=O (FGGRIDRIGAQSGLG[Pen]NSFRY-OH; linker N-16 via X2)
IC50 [1]: 7.8 nM | IC50 [2]: 0.35 nM | EC50 (Oryctolagus cuniculus): 6.8e-10 M 50ul-1

CC[C@H](C)[C@@H]1NC(=O)[C@H](CCCN=C(N)N)NC(=O)[C@H](CC(=O)O)NC(=O)[C@H]([C@@H](C)CC)NC(=O)[C@H](CCCN=C(N)N)NC(=O)CNC(=O)CNC(=O)[C@H](Cc2ccccc2)NC(=O)CCSCC[C@@H](C(=O)N[C@@H](CC(N)=O)C(=O)N[C@@H](CO)C(=O)N[C@@H](Cc2ccccc2)C(=O)N[C@@H](CCCN=C(N)N)C(=O)N[C@@H](Cc2ccc(O)cc2)C(=O)O)NC(=O)CNC(=O)[C@H](CC(C)C)NC(=O)CNC(=O)[C@H](CO)NC(=O)[C@H](CCC(N)=O)NC(=O)[C@H](C)NC(=O)CNC1=O (FGGRIDRIGAQSGLG[hCys]NSFRY-OH; linker N-16 via X1)
IC50 [1]: 7.8 nM | IC50 [2]: 0.21 nM | EC50 (Oryctolagus cuniculus): 3.5e-10 M 50ul-1

CC[C@H](C)[C@@H]1NC(=O)[C@H](CCCN=C(N)N)NC(=O)[C@H](CC(=O)O)NC(=O)[C@H]([C@@H](C)CC)NC(=O)[C@H](CCCN=C(N)N)NC(=O)CNC(=O)CNC(=O)[C@H](Cc2ccccc2)NC(=O)[C@@H](NC(=O)[C@H](CO)NC(=O)[C@@H](N)CO)CSSC[C@@H](C(=O)N[C@@H](CC(N)=O)C(=O)N[C@@H](CO)C(=O)N[C@@H](Cc2ccccc2)C(=O)N[C@@H](CCCN=C(N)N)C(=O)N[C@@H](Cc2ccc(O)cc2)C(=O)O)NC(=O)CNC(=O)[C@H](CC(C)C)NC(=O)CNC(=O)[C@H](CO)NC(=O)[C@H](CCC(N)=O)NC(=O)[C@H](C)NC(=O)CNC1=O (H-SSCFGGRIDRIGAQSGLGCNSFRY-OH; disulfide 3-19) [listing 1 of 2 here]
IC50 [1]: 1.37 nM | IC50 [2]: 0.35 nM

CC[C@H](C)[C@@H]1NC(=O)[C@H](CCCN=C(N)N)NC(=O)[C@H](CC(=O)O)NC(=O)[C@H]([C@@H](C)CC)NC(=O)[C@H](CCCN=C(N)N)NC(=O)CNC(=O)CNC(=O)[C@H](Cc2ccccc2)NC(=O)[C@@H](NC(=O)[C@H](CO)NC(=O)[C@@H](N)CO)CSSC[C@@H](C(=O)N[C@@H](CC(N)=O)C(=O)N[C@@H](CO)C(=O)N[C@@H](Cc2ccccc2)C(=O)N[C@@H](CCCN=C(N)N)C(=O)N[C@@H](Cc2ccc(O)cc2)C(=O)O)NC(=O)CNC(=O)[C@H](CC(C)C)NC(=O)CNC(=O)[C@H](CO)NC(=O)[C@H](CCC(N)=O)NC(=O)[C@H](C)NC(=O)CNC1=O (H-SSCFGGRIDRIGAQSGLGCNSFRY-OH; disulfide 3-19) [listing 2 of 2 here]
EC50 (Oryctolagus cuniculus): 8.9e-11 M 50ul-1

CC[C@H](C)[C@H](NC(=O)[C@H](CCCN=C(N)N)NC(=O)[C@H](CC(=O)O)NC(=O)[C@@H](NC(=O)[C@H](CCCN=C(N)N)NC(=O)CNC(=O)CNC(=O)[C@H](Cc1ccccc1)NC(=O)N[C@@H](CC(=O)OC)C(=O)O)[C@@H](C)CC)C(=O)NCC(=O)N[C@@H](C)C(=O)N[C@@H](CCC(N)=O)C(=O)N[C@@H](CO)C(=O)NCC(=O)N[C@@H](CC(C)C)C(=O)NCC(=O)N[C@@H](CS)C(=O)N[C@@H](CC(N)=O)C(=O)N[C@@H](CO)C(=O)N[C@@H](Cc1ccccc1)C(=O)N[C@@H](CCCN=C(N)N)C(=O)N[C@@H](Cc1ccc(O)cc1)C(=O)O ({OMe-βAsp-CO}-FGGRIDRIGAQSGLGCNSFRY-OH)
IC50 [1]: 8.67 nM | EC50 (Oryctolagus cuniculus): 1.4e-10 M 50ul-1 | Electrolyte excretion (Rattus norvegicus [3]): 23.5 uM sample-1 | Electrolyte excretion (Rattus norvegicus [4]): 38.1 uM sample-1 | ED50 (Rattus norvegicus [5]): >2 nM/min/kg | ED50 (Rattus norvegicus [6]): >4 nM/min/kg
